GASC1 inh – blocks human GASC-1 (KDM4C) demethylase activity. GST-KDM4C 2-372, H3K9me3 peptide, LANCE TR-FRET. inhibition, % at 12.5 µM. hit rate 0.15% among 96,000. AID 720574;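 active = mean replicate inhibition above about 25%, with at least 55% of replicates also reaching it, limit read from the data, passing the limit was not always enough; inconclusive = only one of those two conditions met; inactive = neither condition met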
Target sequence (Q9H3R0 2-372 limits assumed): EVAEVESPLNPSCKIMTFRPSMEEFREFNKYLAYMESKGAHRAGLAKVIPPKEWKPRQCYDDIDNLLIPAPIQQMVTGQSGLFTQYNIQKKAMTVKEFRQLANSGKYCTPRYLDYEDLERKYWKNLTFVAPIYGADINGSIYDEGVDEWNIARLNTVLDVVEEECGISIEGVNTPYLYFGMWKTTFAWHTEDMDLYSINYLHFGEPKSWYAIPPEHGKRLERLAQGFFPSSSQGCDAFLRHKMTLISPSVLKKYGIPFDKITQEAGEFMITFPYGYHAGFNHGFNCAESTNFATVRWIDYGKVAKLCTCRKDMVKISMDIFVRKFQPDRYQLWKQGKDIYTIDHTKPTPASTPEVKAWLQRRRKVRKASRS
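System – N-terminal GST-fused human GASC-1 (KDM4C) fragment, residues 2-372 · Input – enzyme final amount 10 nM · Technique – LANCE TR-FRET, Eu antibody, ULight-streptavidin, EDTA, ex 340 nm, em 618/671 nm · Medium – HEPES buffer, pH 7.5, plus ascorbate · Incubation – enzyme reaction 30 min, then detection 60 min, both room temperature · Reagent – H3K9me3 peptide with Fe(II)/2OG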
IDH1 mut inh – inhibitors of human IDH1 R132H; IDH1 R132H reductase, diaphorase/resazurin fluorescence, 60 min; inhibition, % at 10 µM; AID 624101; hit rate 0.18% among 70,000; O75874; in the data active = inhibition above about 34%; inconclusive = no clear call, values can overlap the other calls; inactive = below about 11%
Target sequence (O75874 whole entry R132H): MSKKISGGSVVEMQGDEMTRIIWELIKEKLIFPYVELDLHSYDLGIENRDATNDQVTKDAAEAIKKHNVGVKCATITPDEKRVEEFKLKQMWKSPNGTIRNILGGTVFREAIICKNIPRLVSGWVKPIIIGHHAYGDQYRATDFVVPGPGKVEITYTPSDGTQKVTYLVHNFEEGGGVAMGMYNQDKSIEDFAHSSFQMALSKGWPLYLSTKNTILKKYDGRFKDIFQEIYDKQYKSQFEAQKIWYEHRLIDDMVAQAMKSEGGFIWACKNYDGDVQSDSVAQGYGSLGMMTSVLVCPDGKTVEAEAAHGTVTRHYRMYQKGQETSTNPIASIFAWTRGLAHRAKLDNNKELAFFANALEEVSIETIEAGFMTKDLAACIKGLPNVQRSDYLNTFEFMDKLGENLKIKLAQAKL
T cruzi growth-1 – T. cruzi proliferation inhibition | T. cruzi beta-gal in NIH3T3, GalScreen luminescence, 90 h | inhibition, % at 8.34 µM | hit rate 5.9% among 77,000 | AID 624255;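 active = mean inhibition above about 93%, with at least 55% of replicates each passing it, limit read from the data, passing the limit was not always enough; inconclusive = only one of those two conditions holds; inactive = neither condition holds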
T cruzi growth-2 – blocks T. cruzi growth in NIH3T3 host cells. shares compounds with T cruzi growth-1. T. cruzi beta-gal in NIH3T3, GalScreen luminescence, 90 h. inhibition, % at 8.35 µM. hit rate 72% among 5,600. AID 651739;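 active = mean replicate inhibition above about 95% and at least 55% of replicates individually reaching it, limit read from the data; inconclusive = only one of the two criteria is met; inactive = neither criterion is met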
T cruzi growth-3 – inhibitors of T. cruzi proliferation; shares compounds with T cruzi growth-1; T. cruzi beta-gal in NIH3T3, GalScreen luminescence, 90 h; inhibition, % at 2.09 µM; hit rate 21% among 5,600; AID 651740;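 active = mean inhibition above about 95%, with at least 55% of replicates also reaching it, limit read from the data; inconclusive = meets just one of the two conditions; inactive = meets neither condition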
3T3 cytotox – NIH/3T3 (mouse) viability loss; cytotoxicity (signal decrease), % at 8.35 µM; shares compounds with T cruzi growth-1; NIH/3T3 viability, CellTiter-Glo ATP luminescence, 90 h; hit rate 14% among 5,600; AID 651742;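 active = mean signal decrease across replicates above about 35% based on untreated-well scatter, with enough replicates individually passing, limit read from the data; inconclusive = no rule stated though some were filed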
3T3 cytotox 2 – NIH/3T3 (mouse) viability loss. inhibition, % at 24.9 µM. hit rate 56% among 5,600. shares compounds with T cruzi growth-1. NIH/3T3 viability, CellTiter-Glo ATP luminescence, 90 h;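 active = mean loss of cell viability signal at or above a set limit, and enough replicates individually reaching it; inconclusive = meets only the mean limit or only the replicate share; inactive = meets neither condition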
Of the large screens only hits and unclear results are named; the others gave an inactive call (follow-up assays come after a bar, where shown). Only a selection was taken, and hits are over-represented in it overall.

Cn1c(CN2CCOCC2)nnc1SCC(=O)Nc1ccc2ccccc2c1	none (no result: GASC1 inh, T cruzi growth-1)
C[C@H]1CN([C@@H](C)CO)C(=O)c2cc(C#CC3CCCCC3)cnc2O[C@@H]1CN(C)C(=O)NC1CCCC1	none
O=C(Nc1ccc(Cl)cc1)N[C@@H]1CC[C@H](CCn2cc(-c3ccccc3F)nn2)O[C@@H]1CO	T cruzi growth-1 102 | T cruzi growth-2 98 | T cruzi growth-3 inactive | 3T3 cytotox inactive | 3T3 cytotox 2 inconclusive
COCC#Cc1ccc2c(c1)O[C@H](CN(C)Cc1ccncc1)[C@@H](C)CN([C@@H](C)CO)S2(=O)=O	none
Cn1cnc(S(=O)(=O)N2CCCCN3[C@H](C2)[C@H](c2ccc(-c4cccc(F)c4)cc2)[C@@H]3CO)c1	none (no result: IDH1 mut inh)
CC(=O)Nc1cccc(NC(=O)c2cc(-c3ccccn3)nc3ccc(Br)cc23)c1	none (no result: GASC1 inh, T cruzi growth-1)
C[C@@H]1CN([C@H](C)CO)S(=O)(=O)c2ccc(C#Cc3ccccc3)cc2O[C@@H]1CN(C)S(C)(=O)=O	none
COC(=O)c1cc(OC)c(OC)cc1NC(=O)COc1cccc(C)c1C	none (no result: GASC1 inh, T cruzi growth-1)
C[C@H](CO)N1C[C@H](C)[C@@H](CN(C)C(=O)C2CCC2)Oc2ncc(C#Cc3ccccc3F)cc2C1=O	none
C[C@H](CO)N1C[C@H](C)[C@@H](CN(C)C(=O)C2CCCCC2)OCCCC[C@H](C)Oc2ccc(NC(=O)Nc3cccc4ccccc34)cc2C1=O	T cruzi growth-1 119 (no result: IDH1 mut inh) | T cruzi growth-2 inactive | T cruzi growth-3 inactive | 3T3 cytotox inactive | 3T3 cytotox 2 inconclusive
Cc1cccc(-c2ccc([C@H]3[C@@H](CO)N4CCCCN(C(=O)NC(C)C)C[C@@H]34)cc2)c1	none (no result: IDH1 mut inh)
C[C@@H]1CCCCO[C@H](CN(C)C(=O)C2CCCCC2)[C@@H](C)CN([C@@H](C)CO)C(=O)c2cc(NC(=O)Nc3cccc4ccccc34)ccc2O1	T cruzi growth-1 inconclusive | T cruzi growth-2 103 | T cruzi growth-3 102 | 3T3 cytotox inactive | 3T3 cytotox 2 inactive
CC(C)CC(NC(=O)N1CCCCCC1)C(=O)NC(Cc1cn(C)c2ccccc12)C(=O)NC(Cc1ccccn1)C(=O)O (stereo unspecified)	none (no result: GASC1 inh, T cruzi growth-1)
COc1ccccc1-c1ccc2c(c1)O[C@H](CN(C)S(=O)(=O)c1ccc(C)cc1)[C@@H](C)CN([C@@H](C)CO)S2(=O)=O	T cruzi growth-1 126 | T cruzi growth-2 104 | T cruzi growth-3 inactive | 3T3 cytotox 39 | 3T3 cytotox 2 36
CN(C)C(=O)c1cccc(-c2ccc([C@@H]3[C@H](CO)N4CCCCN(C(=O)C5CCCC5)C[C@@H]34)cc2)c1	none (no result: GASC1 inh, IDH1 mut inh)
COCCOC(=O)N1C(=O)[C@@]2(c3cc(C#CCC(C(=O)OC)C(=O)OC)ccc31)[C@H](C(=O)N1CCc3cc(OC)c(OC)cc3C1)[C@H]1C(=O)O[C@H](c3ccccc3)[C@H](c3ccccc3)N1[C@@H]2c1ccccc1OCCO	none (no result: GASC1 inh, T cruzi growth-1)
CCC(=O)N1CC[C@H]2[C@@H]1c1cc(-c3ccc(F)cc3)ccc1N(C)[C@H]2CO	T cruzi growth-1 inconclusive (no result: IDH1 mut inh) | T cruzi growth-2 107.7 | T cruzi growth-3 inactive | 3T3 cytotox inactive | 3T3 cytotox 2 inactive
C[C@H]1CN([C@@H](C)CO)S(=O)(=O)c2ccc(C#Cc3ccccn3)cc2O[C@H]1CN(C)Cc1ccccc1	T cruzi growth-1 113 | T cruzi growth-2 109 | T cruzi growth-3 inactive | 3T3 cytotox inactive | 3T3 cytotox 2 inactive
O=C(CCn1cnc2ccccc2c1=O)Nc1ccccc1Br	none (no result: GASC1 inh, T cruzi growth-1)
CCCC#Cc1ccc2c(c1)O[C@H](CN(C)Cc1cccnc1)[C@H](C)CN([C@@H](C)CO)S2(=O)=O	T cruzi growth-1 109 | T cruzi growth-2 99 | T cruzi growth-3 inactive | 3T3 cytotox 54 | 3T3 cytotox 2 inconclusive
C[C@H]1CN([C@@H](C)CO)S(=O)(=O)c2ccc(-c3ccccc3)cc2O[C@@H]1CN(C)Cc1cccc(F)c1	T cruzi growth-1 119.5 | T cruzi growth-2 inactive | T cruzi growth-3 108.1 | 3T3 cytotox inconclusive | 3T3 cytotox 2 103.2
O=C(c1ccc(F)cc1)N1CC[C@H]2[C@H](CO)Nc3ccc(C#Cc4ccccc4F)cc3[C@H]21	none (no result: IDH1 mut inh, T cruzi growth-1)
CO[C@@H](CN(C)C(=O)Nc1ccc(F)cc1)[C@@H](C)CN(Cc1ccccc1Cl)[C@@H](C)CO	none
COc1cc(C(=O)NC(=S)Nc2cccc(-c3nc4ncccc4o3)c2C)cc(OC)c1OC	none (no result: GASC1 inh, T cruzi growth-1)
CCCC#Cc1ccc([C@H]2[C@H](CO)N3CCCCN(S(=O)(=O)c4ccccc4C)C[C@@H]23)cc1	T cruzi growth-1 96 (no result: IDH1 mut inh) | T cruzi growth-2 inactive | T cruzi growth-3 99 | 3T3 cytotox inconclusive | 3T3 cytotox 2 103
COc1cccc(CNc2nc3nc(C)c(Cc4ccccc4)c(=O)n3[nH]2)c1	none (no result: GASC1 inh, T cruzi growth-1)
COC(=O)c1ccccc1NC(=O)CSc1nnc(-c2ccccc2)o1	none (no result: GASC1 inh, T cruzi growth-1)
CO[C@H](CN(C)S(=O)(=O)c1ccc(C)cc1)[C@H](C)CN([C@H](C)CO)S(=O)(=O)c1cccc(Cl)c1	T cruzi growth-1 102.0 | T cruzi growth-2 102.8 | T cruzi growth-3 inactive | 3T3 cytotox 57.7 | 3T3 cytotox 2 83.6
CCCNC(=O)N1[C@H](C#N)[C@@H](c2ccc(-c3cccc(OC)c3)cc2)[C@@H]1CO	none (no result: IDH1 mut inh)
C[C@@H]1CN([C@@H](C)CO)C(=O)c2cc(NC(=O)Cc3ccccc3)ccc2O[C@@H](C)CCCCO[C@H]1CN(C)S(=O)(=O)c1ccc(Cl)cc1	none
Cc1cccc2c1N(C)C(=O)C2(O)CC(=O)c1ccco1 (stereo unspecified)	none (no result: GASC1 inh, T cruzi growth-1)
C[C@@H]1CN([C@H](C)CO)C(=O)c2cc(-c3cccnc3)cnc2O[C@@H]1CN(C)Cc1ccc(Oc2ccccc2)cc1	none
CCCC#Cc1ccc2c(c1)O[C@H](CN(C)C(=O)c1ccccc1F)[C@H](C)CN([C@@H](C)CO)S2(=O)=O	none
COC(=O)c1cc(OC)c(OC)cc1NC(=O)COc1cc(Cl)c(Cl)cc1Cl	none (no result: GASC1 inh, T cruzi growth-1)
OC[C@@H]1[C@H](c2ccc(-c3cccc(F)c3)cc2)[C@H]2CN(Cc3cncnc3)CCCCN12	T cruzi growth-1 96 (no result: IDH1 mut inh) | T cruzi growth-2 inactive | T cruzi growth-3 inactive | 3T3 cytotox inactive | 3T3 cytotox 2 102
O=C(CCCCCCC(=O)Nc1ccccc1O)N/N=C/c1ccc(O)cc1Br	none (no result: GASC1 inh, T cruzi growth-1)
C[C@@H]1CCCCO[C@@H](CN(C)C(=O)C2CCCCC2)[C@@H](C)CN([C@H](C)CO)C(=O)c2cc(NC(=O)Nc3ccccc3)ccc2O1	none
Cc1ccc2nc(-c3ccc(NC(=O)COc4ccc([N+](=O)[O-])cc4)cc3)sc2c1	none (no result: GASC1 inh, T cruzi growth-1)
CC(=O)c1cccc(-n2nnnc2SCC(=O)Nc2ccccc2F)c1	none (no result: GASC1 inh, T cruzi growth-1)
